High-throughput results (PubChem)
Cneo AK release = causes C. neoformans cell lysis; adenylate kinase release luminescence, 4 h; normalised: neutral wells 0, clomiphene wells 100; lysis activity, % at 15 µM; 0.2% of 360,000 active;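 active means mean lysis activity across replicates of at least 80%, whatever share of replicates individually reach that level; inactive means mean lysis activity below 80%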
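Material: C. neoformans cells | Amount: Yeast cell density of 5 × 10^6 cells/mL | Medium: Fresh YPD growth medium | Dosing: Single dose | Times: Static 4 h at 37 °C with compound, 1 h detection | Detection: AK luminescence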
F508del corr = CFTR F508del correction in bronchial cells; CFBE cells, YFP halide quenching; stimulated with forskolin plus potentiator P3; % fluorescence drop versus neutral controls; activity (quench increase), % at 7.58 µM; 0.36% of 350,000 active; AID 720511;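 active means mean added fluorescence quench of at least 8% versus neutral control, with both replicates also reaching 8%; inconclusive means only one of the mean or replicate conditions met; inactive means mean below 8% and not both replicates reaching 8%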;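 further: cells transiently co-express mutant CFTR-F508del with the halide-sensitive YFP; corrector assay measuring rescue of mutant channel to the surface after 24 h compound exposure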
PDI turbidity = inhibitors of human protein disulfide isomerase. PDI insulin aggregation turbidity, A650, 90 min. 0.052% of 350,000 active. AID 588391. inhibition, % at 10 µM;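 active means mean inhibition across replicates of 30% or more, whatever share of single replicates reach that level; inconclusive means mean inhibition below 30% while every single replicate reaches 30%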
C2C12 statin = protects C2C12 myotubes from simvastatin toxicity; 0.78% of 330,000 active; rescue of ATP level, % at 7.49 µM; ATP luminescence, 48 h; scaled: DMSO 0, geranylgeraniol control 100;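 active means mean ATP rescue above about 67%, or every replicate alone reaching that limit, limit read from the data, passing the limit was not always enough; inconclusive means no clear call, values can overlap the other calls; inactive means mean under the limit and some replicate under it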;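 further: myotubes were challenged with 10 µM simvastatin during compound exposure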
DENV2 CPE rescue = inhibitors of DENV2 cytopathic effect. DENV2-infected cells, cytopathic effect rescue, plate reader. CPE inhibition, % at 9.99 µM. 1.7% of 350,000 active; in the data active means CPE inhibition above about 20%, passing the limit was not always enough; inconclusive means no clear call, values can overlap the other calls; tested in BHK-21 cells;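 further: 0% = median of neutral control wells and 100% = median of positive control wells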
ERp5 block = inhibitors of human ERp5; Q15084; ERp5 insulin aggregation, absorbance 650 nm, 90 min; inhibition, % at 9.99 µM; 0.05% of 350,000 active; AID 651711;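 active means mean replicate inhibition above about 25%, with every replicate also reaching it, limit read from the data, passing the limit was not always enough; inconclusive means only one of those two criteria met; inactive means neither criterion met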
Target sequence (Q15084 whole entry, looked up): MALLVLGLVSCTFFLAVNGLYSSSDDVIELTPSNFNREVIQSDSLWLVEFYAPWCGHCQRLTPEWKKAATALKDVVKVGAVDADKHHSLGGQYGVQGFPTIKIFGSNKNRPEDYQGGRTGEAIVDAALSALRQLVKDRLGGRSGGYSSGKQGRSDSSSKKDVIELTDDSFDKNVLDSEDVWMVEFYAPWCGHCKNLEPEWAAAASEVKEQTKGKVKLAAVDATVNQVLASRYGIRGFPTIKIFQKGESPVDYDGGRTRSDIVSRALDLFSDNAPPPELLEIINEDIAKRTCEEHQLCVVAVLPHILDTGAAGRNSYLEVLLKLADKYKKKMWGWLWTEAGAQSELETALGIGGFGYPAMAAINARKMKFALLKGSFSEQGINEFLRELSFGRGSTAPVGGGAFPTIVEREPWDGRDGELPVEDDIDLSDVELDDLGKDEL
Active calls of the source: *; u = inconclusive; x = no result shown; ! = not confirmed by another sample. This is a sample that favours compounds with a hit; in the whole collection about 2.3% have one here.

SMILES	Cneo AK release	F508del corr	PDI turbidity	C2C12 statin	DENV2 CPE rescue	ERp5 block
C[C@H]1CN([C@@H](C)CO)C(=O)CCCn2cc(nn2)CO[C@@H]1CN(C)Cc1ccc(C(=O)O)cc1	x	3	x	x	-6	2
COCC(=O)Nc1ccc2c(c1)C(=O)N(C)C[C@@H](OC)[C@@H](C)CN(C(=O)Cc1cccnc1)[C@@H](C)CO2	-4	-1	x	19	-1	1
C[C@H](NC(=O)[C@@H]1[C@@H](CO)[C@@H]2Cn3c(ccc(C4=CCCCC4)c3=O)[C@H]1N2)c1ccccc1	0	-1	x	-2	0	0
O=C1OC(=O)c2c(Br)c(Br)c(Br)c(Br)c21	3	1	x	-7	39*	5
CCOC1=C2CN(S(=O)(=O)c3ccc(C)cc3)[C@@H](c3ccc(CC)cc3)C[C@H]2[C@H]2C(=O)N(c3ccccc3)C(=O)[C@H]2C1	0	0	x	-9	1	0
CS(=O)(=O)N(CCc1ccccc1)CC(=O)N1CCc2ccccc2C1	-1	x	-1	111*	x	x
CC1(C)CC(=O)C2=C(C1)OC1=C(C(=O)CC(C)(C)C1)C2c1ccc(O)cc1O	x	x	77*	x	x	x
COCC(=O)N1CC2(C1)CN(C(=O)Cc1ccccc1)[C@@H](CO)c1c2c2ccc(OC)cc2n1C	x	3	x	x	-6	x
CO[C@H]1CN(C)C(=O)c2cc(NC(=O)CC(F)(F)F)ccc2OC[C@@H](C)N(C(C)=O)C[C@H]1C	x	-1	x	x	19	-5
CNC[C@H]1OCCCC[C@@H](C)Oc2ccc(NC(=O)Cc3ccccc3)cc2C(=O)N([C@@H](C)CO)C[C@H]1C	14	-1	x	13	-9	-2
O=C1CN(S(=O)(=O)Cc2ccccc2)C[C@H]2[C@H](c3ccc(C#Cc4cccc(F)c4)cc3)[C@@H](CO)N12	x	5	x	x	12	1
C[C@H](CO)N1C[C@H](C)[C@H](CN(C)Cc2ccc(Oc3ccccc3)cc2)Oc2ccc(NC(=O)CCCCCC(=O)Nc3ccccc3N)cc2CC1=O	-2	1	x	-7	7	-3
Cc1c(/C=N/NC(=O)CNc2ccccc2)c2ccccn2c1C(=O)c1ccncc1	x	-3	5	x	35*	4
Cc1noc(C)c1S(=O)(=O)Nc1ccc2c(c1)C(=O)N([C@@H](C)CO)C[C@H](C)[C@H](CN(C)Cc1ccc3c(c1)OCO3)O2	-2	2	x	76*	32*	0
Cc1cc2oc3ccc(NCCCN4CCOCC4)cc3c(=O)c2cc1C	3	-2	-7	-5	37*	1
CCCOc1cc(C)c(Cl)cc1S(=O)(=O)N(CC)CC	2	x	-6	108*	x	x
Cc1ccc(S(=O)(=O)N(C)C[C@@H]2OCCCC[C@@H](C)Oc3ccc(NC(=O)NC(C)C)cc3C(=O)N([C@H](C)CO)C[C@H]2C)cc1	4	-2	x	x	-8	0
CC(=O)N1CC2(C1)[C@H](c1ccc(-c3cccc(F)c3)cc1)[C@@H](CO)N2CC1CC1	x	-1	x	x	3	8
CCOc1cccc(-c2c(C(=O)N/N=C/c3ccco3)nnn2-c2nonc2N)c1	0	x	3	-7	x	x
C[C@H](CO)N1C[C@H](C)[C@@H](CN(C)C(=O)Nc2ccccc2)Oc2c(NC(=O)c3ccncc3)cccc2C1=O	2	0	14	12	42*!	-4
CCNC(=O)C[C@@H]1CC[C@H]2[C@@H](COC[C@@H](O)CN2Cc2ccncc2)O1	-2	-1	x	-17	4	x
COc1ccc(S(=O)(=O)Nc2ccc3c(c2)C(=O)N([C@H](C)CO)C[C@H](C)[C@H](CN(C)C(=O)Nc2ccccc2)O3)cc1	90*	0	x	0	16	29*
O=C1CC(SC(=Nc2ccccc2)Nc2ccccc2)C(=O)N1c1cccc2ccccc12 (stereo not drawn)	1	x	-4	120*	x	x
CCn1cc(C(=O)O)c(=O)c2cc(F)c(N3CCN(C(=S)NC(=O)c4ccc(F)cc4)CC3)cc21	0	6	-5	10	-1	3
C[C@@H]1CN([C@@H](C)CO)C(=O)c2cc(NC(=O)CCN3CCOCC3)ccc2O[C@H]1CN(C)Cc1ccc(C(=O)O)cc1	-1	3	x	-40	-2	5
SMILES	Cneo AK release	F508del corr	PDI turbidity	C2C12 statin	DENV2 CPE rescue	ERp5 block
COc1ccc(-c2ccc3n(c2=O)C[C@@H]2[C@@H](CO)[C@H](C(=O)Nc4ccccc4)N(C)[C@H]32)cc1	x	3	x	x	u	-3
Cc1ccc(S(=O)(=O)Nc2ccc3c(c2)C(=O)N([C@@H](C)CO)C[C@@H](C)[C@H](CN(C)C(=O)Nc2ccc(C(F)(F)F)cc2)OCCCC[C@@H](C)O3)cc1	2	-3	x	x	u	-4
COc1ccc(-c2ccc([C@@H]3[C@@H](C#N)N(C(=O)C4CCC4)[C@H]3CO)cc2)cc1	-1	-1	x	4	72*	-14
COc1ccc(N(CC(=O)N2CCN(C)CC2)S(=O)(=O)c2cc(C)ccc2OC)cc1Cl	0	-3	-8	x	83*	6
O=C1CCC/C=C/C[C@H](CC(=O)N(CCO)Cc2ccccc2)C(=O)N[C@@H](Cc2ccccc2)CO1	0	0	7	-1	25*	-5
N#C[C@H]1[C@H](c2ccc(-c3ccccc3F)cc2)[C@@H](CO)N1C(=O)C1CC1	-5	2	x	7	30*	-1
CCNC(=O)C[C@H]1CC[C@H]2[C@@H](COc3ccc(NC(=O)Nc4cccc(C#N)c4)cc3C(=O)N2C)O1	-3	0	x	-2	-6	-2
COc1cccc(S(=O)(=O)N(C)C[C@@H]2OCc3cnnn3CCCC(=O)N([C@H](C)CO)C[C@H]2C)c1	0	-5	2	1	u	-3
Cc1noc(C)c1S(=O)(=O)Nc1ccc2c(c1)C(=O)N([C@H](C)CO)C[C@H](C)[C@H](CN(C)Cc1ccncc1)OCCCC[C@@H](C)O2	0	1	x	x	26*	1
COCC(=O)N1C[C@@H]2[C@H](c3ccccc31)[C@H](CO)N2Cc1ccc(OC)cc1	63	10*	x	-2	8	0
O=C(c1ccc2c(c1)OCO2)N1CC2(C1)[C@H](c1ccccc1)[C@@H](CO)N2C(=O)C1CCC1	x	-2	x	x	44*	-5
CC=Cc1ccc2n(c1=O)C[C@@H]1[C@@H](CO)[C@H](C(=O)NCC3CC3)N(C(C)=O)[C@H]21 (mixture of isomers)	x	0	x	x	-1	7
N#C[C@@H]1[C@H](c2ccccc2C2=CCCC2)[C@H](CO)N1C(=O)C1CCC1	x	-1	x	x	-6	0
COC(=O)C1=C(C(=O)OC)[C@@H]2Nc3ccccc3[C@@]23C[C@@H](C(=O)OC)N(C(=O)c2cccs2)C3=N1	-1	2	1	2	68*	3
CNC[C@@H]1Oc2ccc(NS(=O)(=O)c3cccs3)cc2C(=O)N([C@@H](C)CO)C[C@H]1C	-17	3	x	-21	2	-5
Cc1ccccc1S(=O)(=O)N1CC(=O)N2[C@H](CO)[C@@H](c3ccc(C#Cc4ccccc4)cc3)[C@@H]2C1	x	5	x	x	29*	-2
COc1cc(OC)cc(-c2c(-c3cccs3)c3cc(-c4ccc(N(C)C)nc4)ccc3n2C)c1	0	3	9	6	34*	1
O=C1c2ccccc2C(=O)N1OCc1ccc(Cl)cc1	-2	x	7	68*	x	x
CCN1CCN(CCc2nc3cc(NC(=O)COc4ccc(Cl)cc4)ccc3n2C)CC1	1	0	0	2	25*	5
CCN1C(=O)C2C(c3ccccc3F)NC(Cc3ccc(O)cc3)(C(=O)OC)C2C1=O (stereo not drawn)	-1	x	53*	4	x	x
CCN(CC)S(=O)(=O)c1cccc(C(=O)NC(C(=O)NC2=NCCS2)C(C)C)c1 (stereo not drawn)	-3	x	-2	81*	x	x
